Measurements reported in ChEMBL document CHEMBL6092133, “Enhancing the therapeutic window for Spectinamide anti-tuberculosis Agents: Synthesis, Evaluation, and activation of phosphate prodrug 3408” (Bioorg Med Chem Lett, 2024).
Active and inactive are the calls of the source. No cut-off for these calls is given here.

What was measured:
Bacterial 70S ribosome = experiment: Inhibition of ribosome-mediated protein synthesis in Mycobacterium smegmatis; assay type: subcellular, Mycolicibacterium smegmatis
[1] = Toxicity in Sprague-Dawley rat assessed as maximum tolerated dose administered via iv infusion for 30 mins; assay type: organism-based; details: in vivo
Outline: (§1)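 Rats given single intravenous doses either as a bolus over 5 or 30 seconds or as a timed infusion (minutes, per line). The highest dose tolerated without acute toxicity was recorded as MTD in mg/kg.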

[2] = Toxicity in Sprague-Dawley rat assessed as maximum tolerated dose administered as iv bolus injection for 5 sec; assay type: organism-based; details: in vivo; outline: as §1
[3] = Toxicity in Sprague-Dawley rat assessed as maximum tolerated dose administered as iv bolus injection for 30 sec; assay type: organism-based; details: in vivo; outline: as §1
[4] = Toxicity in Sprague-Dawley rat assessed as maximum tolerated dose administered via iv infusion for 5 mins; assay type: organism-based; details: in vivo; outline: as §1
[5] = Toxicity in Sprague-Dawley rat assessed as maximum tolerated dose administered via iv infusion for 15 mins; assay type: organism-based; details: in vivo; outline: as §1
[6] = AUC in male Sprague-Dawley rat at 10 mg/kg, iv administered as bolus injection and measured after 48 hrs by LC-MS/MS analysis; assay type: ADME, organism-based; details: in vivo
Outline: (§2)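 Rats dosed once by 10 mg/kg i.v. bolus with either the parent spectinamide or the phosphate prodrug at an equivalent molar amount. Plasma parent-drug concentration-time profiles gave AUC, Cmax, clearance, Vss and terminal half-life, reported as mean ± spread.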

[7] = Cmax in male Sprague-Dawley rat at 10 mg/kg, iv administered as bolus injection and measured after 48 hrs by LC-MS/MS analysis; assay type: ADME, organism-based; details: in vivo; outline: as §2
[8] = Half life in male Sprague-Dawley rat at 10 mg/kg, iv administered as bolus injection and measured after 48 hrs by LC-MS/MS analysis; assay type: ADME, organism-based; details: in vivo; outline: as §2
[9] = Clearance in male Sprague-Dawley rat at 10 mg/kg, iv administered as bolus injection and measured after 48 hrs by LC-MS/MS analysis; assay type: ADME, organism-based; details: in vivo; outline: as §2
[10] = Volume of distribution at steady state in male Sprague-Dawley rat at 10 mg/kg, iv administered as bolus injection and measured after 48 hrs by LC-MS/MS analysis; assay type: ADME, organism-based; details: in vivo, read-out: Vdss; outline: as §2
[11] = (§3) Prodrug conversion in male Sprague-Dawley rat assessed as half-life of 2-(5-chloropyridin-2-yl)-N-((2R,4R,4aS,5aR,6S,7S,8R,9S,9aR,10aS)-4a,7,9-trihydroxy-2-methyl-6,8-bis(methylamino)decahydro-2H-benzo[b]pyrano[2,3-e][1,4]dioxin-4-yl)acetamide at 10 mg/kg, iv administered as bolus injection and measured after 48 hrs by LC-MS/MS analysis; assay type: ADME, organism-based; details: in vivo; outline: as §2
[12] = as §3, with “Cmax” for “half-life”; assay type: ADME, organism-based; details: in vivo; outline: as §2
[13] = as §3, with “AUC” for “half-life”; assay type: ADME, organism-based; details: in vivo; outline: as §2
[14] = as §3, with “volume of distribution at steady state” for “half-life”; assay type: ADME, organism-based; details: in vivo; outline: as §2
[15] = Stability of compound in plasmaLyte A and milli-Q water mixture measured for >=6 hrs at room temperature by LC-MS/MS analysis; assay type: physicochemical; details: buffer
Outline: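 Prodrug held in dosing vehicle alone at room temperature for at least 6 hours, with compound integrity monitored over time.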

[16] = system: Mycobacterium tuberculosis; experiment: Antibacterial activity against Mycobacterium tuberculosis H37Rv by whole cell MIC assay; assay type: functional, organism-based
[17] = Prodrug conversion in rat plasma assessed as 2-(5-chloropyridin-2-yl)-N-((2R,4R,4aS,5aR,6S,7S,8R,9S,9aR,10aS)-4a,7,9-trihydroxy-2-methyl-6,8-bis(methylamino)decahydro-2H-benzo[b]pyrano[2,3-e][1,4]dioxin-4-yl)acetamide formation by measuring half-life at 0.1 to 1 microg/ml; assay type: ADME, cell-free; details: dose 0.1-1 µg/ml
Outline: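 Prodrug incubated in vitro in fresh rat plasma. Appearance of the parent drug was followed over time to give a conversion half-life.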

[18] = as §3, with “clearance” for “half-life”; assay type: ADME, organism-based; details: in vivo; outline: as §2

With `CN[C@@H]1[C@H](O)[C@H](NC)[C@H]2O[C@@]3(O)C(=O)C[C@@H](C)O[C@H]3O[C@@H]2[C@H]1O` [SPECTINOMYCIN] the IC50 (Bacterial 70S ribosome) was 1080 nM.
With `CN[C@@H]1[C@H](O)[C@H](NC)[C@H]2O[C@]3(O)[C@H](O[C@@H]2[C@H]1O)O[C@H](C)C[C@H]3NC(=O)Cc1ccc(Cl)cn1` the MTD at 0.5 h [1] was 300 mg/kg, the MTD at 5 s [2] was 75 mg/kg and the MTD at 0.5 min [3] was 100 mg/kg. The MTD at 5 min [4] was 100 mg/kg and the MTD at 0.25 h [5] was 150 mg/kg.
Compound `CN[C@@H]1[C@H](O)[C@H](NC)[C@H]2O[C@]3(O)[C@H](O[C@@H]2[C@H]1O)O[C@H](C)C[C@H]3NC(=O)Cc1ccc(O)cn1` has an AUC at 48 h [6] of 22000 ng·h/mL, a Cmax [7] of 47000 ng/mL and a half-life [8] of 23.5 min. The clearance [9] was 7.72 mL/min/kg, the MTD at 5 s [2] was 200 mg/kg and the IC50 (Bacterial 70S ribosome) was 1790 nM. For the same compound, the MTD at 0.5 min [3] was 200 mg/kg, the Vd [10] was 0.494 L/kg and the MTD at 5 min [4] was 350 mg/kg. It also gave an MTD at 0.25 h [5] greater than 500 mg/kg.
`CN[C@@H]1[C@H](O)[C@H](NC)[C@H]2O[C@]3(O)[C@H](O[C@@H]2[C@H]1O)O[C@H](C)C[C@H]3NC(=O)Cc1ccc(OP(=O)(O)O)cn1` gave a t1/2 [11] of 23.4 min, a Cmax [12] of 38900 ng/mL and an AUC [13] of 18500 ng·h/mL. For the same compound, the Vdss [14] was 0.322 L/kg, the Stability [15] was “Stable” and the MTD at 5 s [2] was greater than 500 mg/kg. The Activity [16] was “inactive”, the t1/2 [17] was 19 min and the IC50 (Bacterial 70S ribosome) was 12200 nM. It also gave a CL [18] of 9.1 mL/min/kg.
